This is an account of results in the RNAGym collection of RNA variant scans (doi:10.1126/science.aae0568).

B1: tRNA (parent)
chain: GUUCCGUUGGCGUAAUGGUAACGCGUCUCCCUCCUAAGGAGAAGACUGCGGGUUCGAGUCCCGUACGGAACG

Variants at the floor of the assay were thinned out.

In the series the parent is B1. Description: yeast fitness relative to wild type (ratio to wild type); higher = fitter; tRNA-Arg(CCU), competitive growth, 37 C, YPD. A digest of the protocol:
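Amplicons of the tRNA-Arg(CCU) gene were sequenced, 100-nucleotide paired-end, from the start population and from each end population of a pooled yeast competition. The competition, in six parallel replicates, lasted 24 hours in YPD at 37°C. Fitness relative to wild type was calculated from changes in genotype frequencies. Genotypes had to have ≥ 100 starting reads, and estimates < 0.5 were set to 0.5.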
Take C11A U28G C33A A45G A65U: the yeast fitness is no more than 0.5.

For U8A G18C C27U C46A G50A C62U, the yeast fitness was no more than 0.5.

With A21C U26C A40G U47C, the yeast fitness was no more than 0.5.

Turning to C5U G44C U54C, the yeast fitness is 0.637.

For A21G U47C, the yeast fitness came out at 0.921.

Take C31A A37C C46U: the yeast fitness was no more than 0.5.

As for U7C A20G C31U A43G U59A, the yeast fitness is no more than 0.5.

In the case of U2G U3G C29G C30G C46G, the yeast fitness was no more than 0.5.

On to C5A C62U A70C, for which the yeast fitness was 0.616.

On to U19A U47C, for which the yeast fitness was found to be 0.925.

Take U3A A21C G25U A43C: the yeast fitness is no more than 0.5.

In the case of U3A A14G A15U A36U G39C A40U C49U C55A, the yeast fitness is 0.612.

Turning to A20C G23A C55G, the yeast fitness stood at 0.593.

On to C27U C60U, for which the yeast fitness was 0.849.

As for C33G C62U A70C, the yeast fitness was 0.618.

Consider U3A C4A U8C C31U A37U G48C C66U, for which the yeast fitness is no more than 0.5.

On to G18A A20U A69U, for which the yeast fitness is 0.686.

Take U7C A36C A57U C61A C66G: the yeast fitness is 0.537.

As for G25C G39C G44C, the yeast fitness was no more than 0.5.

For C5U C22U C33U A37G, the yeast fitness is no more than 0.5.

Consider G9C C27A C30A, for which the yeast fitness is no more than 0.5.

Consider U2A U13A C24A A45C, for which the yeast fitness was no more than 0.5.

For the variant A20C C34G G68C, the yeast fitness is no more than 0.5.

With A20C G51C, the yeast fitness is 0.541.

As for U2C U19C C49U A57C, the yeast fitness was no more than 0.5.

Turning to U7C C46U, the yeast fitness was found to be 0.884.

For C11U C22U C24U, the yeast fitness is 0.56.

Take C4G G17A G51A C66U: the yeast fitness was no more than 0.5.

On to C5G U7C U26G C60G, for which the yeast fitness was no more than 0.5.

Consider G9A C30G G58C, for which the yeast fitness is no more than 0.5.

Take G48A C66A G67A: the yeast fitness was no more than 0.5.

With C4A G17C A20U C22U, the yeast fitness was no more than 0.5.

Turning to C4U C5A C46U, the yeast fitness came to 0.655.

As to G17A A37C A65C, the yeast fitness is no more than 0.5.

G9A G51A A57G: the yeast fitness was no more than 0.5.

In the case of U2C G25A, the yeast fitness stood at 0.943.

With C5U C22A, the yeast fitness was 0.84.

As to U19C C24U A40C, the yeast fitness amounted to 0.663.

As for C4U C31U A37C C66U A69U, the yeast fitness was no more than 0.5.

On to A14U A15G C49G, for which the yeast fitness is no more than 0.5.

On to G9C A40C G51C U64C, for which the yeast fitness was found to be 0.79.

As to G9A C11G U19C, the yeast fitness was 0.536.

In the case of A37C G63C, the yeast fitness was 0.663.

In the case of U13C C55A A69U, the yeast fitness is 0.624.

As for A20G C46U A70G, the yeast fitness turned out to be 0.794.

For A15U A37C A43U, the yeast fitness worked out at 0.514.

For A36U C46A C66A, the yeast fitness is no more than 0.5.

A40G U54C: the yeast fitness came to 0.955.

As for C4U C61G, the yeast fitness stood at 0.63.

For the variant A14G A36C A69C, the yeast fitness is no more than 0.5.

Turning to C4U C30U C62A, the yeast fitness is no more than 0.5.

A42G A43G C49U: the yeast fitness was 0.556.

In the case of C4A U47G, the yeast fitness amounted to 0.686.

Turning to U28A G58A, the yeast fitness amounted to 0.913.

With U8C A14G G23U A65C, the yeast fitness is no more than 0.5.

Consider C11U A21U A42G C60A, for which the yeast fitness was no more than 0.5.

With C33U C34A A43C, the yeast fitness was no more than 0.5.

As for U7C A57G, the yeast fitness was 0.842.

As to G6C C29G G39C, the yeast fitness came to 0.931.

With U7A U8C A36C G51C, the yeast fitness was no more than 0.5.

With C11U U16C C24U A42C G56C A65C, the yeast fitness was no more than 0.5.

In the case of G12A A21U C55G C60A C61G C66G, the yeast fitness is no more than 0.5.

For the variant G18C C27G C46A G58A U59A, the yeast fitness is no more than 0.5.

As for G18A C30U A57C, the yeast fitness is no more than 0.5.

As to C5U A15G A20U A42G G63A, the yeast fitness is no more than 0.5.

Take C22G G58C C61U: the yeast fitness was found to be 0.616.

For the variant C29G A37G A45U G68C, the yeast fitness is no more than 0.5.

Consider U8G G18C A37G A40G C55G C66A, for which the yeast fitness is no more than 0.5.

Take G25U A36U C49U: the yeast fitness is no more than 0.5.

For C34A A42U, the yeast fitness stood at 0.618.

Consider C31G A37G, for which the yeast fitness was determined as 0.79.

Turning to C4G A14G C24U U32G A43G C66U, the yeast fitness is no more than 0.5.

Turning to U3C C24G C31G C61G, the yeast fitness was no more than 0.5.

G12A A37U A57C: the yeast fitness was 0.608.

As to U7G C61U G63A C66A, the yeast fitness was no more than 0.5.

In the case of U7A A65U A70G, the yeast fitness worked out at 0.677.

As to C5U U19C C22U, the yeast fitness came to 0.721.

As to G12A G50C G68C, the yeast fitness stood at 0.522.

As to U19C C24G C34A, the yeast fitness was no more than 0.5.

As for C5U U19G C66A, the yeast fitness stood at 0.531.

As to U2A C22U A40C, the yeast fitness was determined as 0.631.

A20C U53G C66U: the yeast fitness turned out to be 0.696.

For C5G G17A A40C, the yeast fitness came out at 0.651.

Take G9A C11G A36U: the yeast fitness is no more than 0.5.

On to C27G A37G A57C G68C A69C, for which the yeast fitness is no more than 0.5.

For the variant C27G C46U C61G G68U, the yeast fitness was no more than 0.5.

For G25C U26G C46G C60G, the yeast fitness was no more than 0.5.

In the case of C5A G9C A21U A69C, the yeast fitness is no more than 0.5.

For the variant C4A C11G U13A A20C C22U A36C, the yeast fitness was 0.705.

For the variant G38C G56A G58A A65C, the yeast fitness is no more than 0.5.

For C11A C31A C66G A69U, the yeast fitness is no more than 0.5.

C11A U59C: the yeast fitness came out at 0.527.

Take U16A C29G C31G C55A C62U A69C: the yeast fitness is no more than 0.5.

Take C24G U32A A43G G50A: the yeast fitness is no more than 0.5.

In the case of C5G G9C G56C, the yeast fitness is no more than 0.5.

Take C4A C24A G41C G51C: the yeast fitness was no more than 0.5.

Consider A21U C24U G56C G63A U64C G67C, for which the yeast fitness was no more than 0.5.

As for C4G G9C C22A, the yeast fitness is no more than 0.5.

With C34U A36C, the yeast fitness was found to be 0.554.

Consider U13C A21G U28C C31G, for which the yeast fitness was found to be 0.539.

On to G9C A45U C55G C61U, for which the yeast fitness was no more than 0.5.

Take G6C U35A G44C C60A: the yeast fitness is no more than 0.5.

In the case of A21G A69C, the yeast fitness is 0.932.

As to C11A A36U C61U A65U, the yeast fitness is no more than 0.5.

With U32G G63A, the yeast fitness was 0.557.

C11U A14U C27U A36U A43G C46U A65U: the yeast fitness was no more than 0.5.

For the variant C4A C61U G68A, the yeast fitness stood at 0.541.

Turning to C22A G25A A69U, the yeast fitness is 0.793.

U26C C30G C61U A70G: the yeast fitness stood at 0.689.

Turning to G17C A21U C33G, the yeast fitness is no more than 0.5.

Turning to C11A U16C U32G, the yeast fitness came out at 0.523.

As for U13G U28A U53C C55G C66A, the yeast fitness is no more than 0.5.

As to U7G A36U G63A, the yeast fitness was 0.532.

In the case of C4A C55A, the yeast fitness worked out at 0.587.

Consider G12A A43U, for which the yeast fitness was 0.889.

In the case of A14G A45U A69C, the yeast fitness came out at 0.748.

As for U2A C31G U32G, the yeast fitness is 0.526.

For A14C A43G U64A, the yeast fitness was no more than 0.5.

G6A C27U C31G A43C C49G G52C U59A: the yeast fitness is no more than 0.5.

Consider C11U G25C, for which the yeast fitness stood at 0.982.

For G10C C30G A43U G68U, the yeast fitness is no more than 0.5.

As to U13C C34G C62U, the yeast fitness was no more than 0.5.

Regarding C27A U59C C62A, the yeast fitness was no more than 0.5.

Turning to C30G C31G, the yeast fitness turned out to be 0.687.

Regarding U3A G10C C24G A37U G38A G48C, the yeast fitness is no more than 0.5.

Take C4G A36G G48A: the yeast fitness stood at 0.533.

Take G9C U19C C29U A36U G67A: the yeast fitness was no more than 0.5.

As for G6C U8C U54C G58A, the yeast fitness is no more than 0.5.

As to U2A A42C, the yeast fitness amounted to 0.818.

Turning to A20G G39A, the yeast fitness was 0.955.

Turning to U28C A36G G41A A42C, the yeast fitness is no more than 0.5.

C4A U35A A37U: the yeast fitness is no more than 0.5.

Consider G23C C29A G38A A57G, for which the yeast fitness is no more than 0.5.

Turning to C22U A40G A43U C46G C49G C62U U64C, the yeast fitness is no more than 0.5.

In the case of U3G C11U A45U, the yeast fitness worked out at 0.559.

In the case of U3C A15C A43G C46G C66G A69G, the yeast fitness was no more than 0.5.

In the case of C5A G44C U54C, the yeast fitness stood at 0.556.

As to U16G C24G U59A, the yeast fitness is no more than 0.5.

Take G6C C27U: the yeast fitness was 0.933.

For the variant A15C A40C A70U, the yeast fitness is no more than 0.5.

As to G17C A42U G44C A45U G58A, the yeast fitness is no more than 0.5.

Consider G10A U64C A69U, for which the yeast fitness is 0.542.

For the variant U7A G51A, the yeast fitness came to 0.652.

Turning to C31A A42G A43G G68C, the yeast fitness turned out to be 0.52.

For the variant G23A C60G G67A, the yeast fitness is no more than 0.5.

Consider A21G A40C A42U C46U C49U G51A A69C, for which the yeast fitness is 0.596.

Regarding C31U U64C, the yeast fitness worked out at 0.817.

On to C62G A65G, for which the yeast fitness amounted to 0.811.

Turning to A20G C61U, the yeast fitness amounted to 0.964.

As to U28C G41C G63A, the yeast fitness is no more than 0.5.

For the variant G9C A21G, the yeast fitness turned out to be 0.669.

In the case of U2A A21G C29U A40U C49G, the yeast fitness was no more than 0.5.

On to C27U G44C U59G, for which the yeast fitness is no more than 0.5.

Regarding G12A U26C C62U, the yeast fitness was 0.579.

Regarding U32C A42G, the yeast fitness came to 0.861.

With C11G A45G G67A, the yeast fitness was 0.539.

As for C24U C33U C46U C49A C62U A69U, the yeast fitness is no more than 0.5.

Turning to A15U C31A C49G A65C, the yeast fitness is no more than 0.5.

Consider C30G C33A, for which the yeast fitness was 0.563.

U8A C30A: the yeast fitness worked out at 0.604.

G10A G18A C27G A37G G38A: the yeast fitness was no more than 0.5.

For the variant U7C C61U A70G, the yeast fitness was found to be 0.712.

Take G10A A42U: the yeast fitness turned out to be 0.805.

For the variant C27U U47C G63A C66U, the yeast fitness is no more than 0.5.

In the case of G6A U59A, the yeast fitness was 0.715.

Regarding C11A C34U, the yeast fitness turned out to be 0.552.

For A15U G18A A40C A43C C46G A69C, the yeast fitness is no more than 0.5.
